Measurements taken from ChEMBL document CHEMBL4665831, “Ultrapotent Inhibitor of Clostridioides difficile Growth, Which Suppresses Recurrence In Vivo” (J Med Chem, 2020).

What was measured:
[1] = Selectivity ratio of MIC for antibacterial activity against Bacteroides fragilis HM-709 to antibacterial activity against Clostridioides difficile NR-32895 P19; format: ADME
[2] = test system: Bacteroides fragilis; experiment: Antibacterial activity against Bacteroides fragilis HM-711 assessed as reduction in microbial growth after 48 hrs by broth microdilution method; format: organism-based
Method in brief: (§1)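 Gut commensal MICs by broth microdilution: a 0.5 McFarland suspension was diluted to ~5 × 10^5 CFU/mL in BHIS broth (Bacteroides) or MRS broth (Lactobacillus). Agents were serially diluted and incubated 48 h at 37°C. MIC was read by visual inspection of growth.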

[3] = Selectivity ratio of MIC for antibacterial activity against Bacteroides fragilis HM-709 to antibacterial activity against Clostridioides difficile NR-32891 P13; format: ADME
[4] = Selectivity ratio of MIC for antibacterial activity against Bacteroides dorei HM-719 to antibacterial activity against Clostridioides difficile ATCC 43255; format: ADME
[5] = Selectivity ratio of MIC for antibacterial activity against Bacteroides fragilis HM-711 to antibacterial activity against Clostridioides difficile NR-32883 P2; format: ADME
[6] = test system: Clostridioides difficile; experiment: Antimicrobial activity against Clostridioides difficile NR-13432 isolate 6 assessed as reduction in microbial growth after 48 hrs by broth microdilution method; format: functional
Method in brief: (§2)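 Broth microdilution: a 0.5 McFarland suspension was diluted in brain heart infusion supplemented (BHIS) broth to ~5 × 10^5 CFU/mL. Agents were serially diluted and plates incubated anaerobically at 37°C for 48 h.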

[7] = Selectivity ratio of MIC for antibacterial activity against Bacteroides dorei HM-719 to antibacterial activity against Clostridioides difficile NR-32895 P19; format: ADME
[8] = test system: Clostridioides difficile; experiment: Potency index, ratio of vancomycin MIC to test compound MIC for antibacterial activity against Clostridioides difficile NR-13432 isolate 6; format: functional
[9] = test system: Clostridioides difficile; experiment: Antimicrobial activity against Clostridioides difficile NR-13435 isolate 9 assessed as reduction in microbial growth after 48 hrs by broth microdilution method; format: functional; method in brief: as §2
[10] = test system: Clostridioides difficile; experiment: Potency index, ratio of vancomycin MIC to test compound MIC for antibacterial activity against Clostridioides difficile NR-13435 isolate 9; format: functional
[11] = Selectivity ratio of MIC for antibacterial activity against Bacteroides fragilis HM-711 to antibacterial activity against Clostridioides difficile NR-13435 isolate 9; format: ADME
[12] = test system: Clostridioides difficile; experiment: Potency index, ratio of vancomycin MIC to test compound MIC for antibacterial activity against Clostridioides difficile NR-32891 P13; format: functional
[13] = Apparent permeability across basolateral to apical side in human Caco-2 cells; format: ADME, cell-based
Method in brief: (§3)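 Bidirectional Caco-2 monolayer transport was run by a contract lab. Papp = (V_R·C_R,end/Δt)·1/[A·(C_D,mid − C_R,mid)]. Donor mid-point is the mean of the 0-min and end donor concentrations; receiver mid-point is half the end receiver concentration. Concentrations were taken as LC peak areas.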

[14] = Selectivity ratio of MIC for antibacterial activity against Bacteroides fragilis HM-709 to antibacterial activity against Clostridioides difficile ATCC 43255; format: ADME
[15] = Selectivity ratio of MIC for antibacterial activity against Bacteroides dorei HM-719 to antibacterial activity against Clostridioides difficile NR-13435 isolate 9; format: ADME
[16] = Selectivity ratio of cytotoxicity against human Caco-2 cells to MIC for antibacterial against clostridioides difficile ATCC BAA 1801; format: toxicity, cell-based
[17] = Selectivity ratio of MIC for antibacterial activity against Bacteroides fragilis HM-709 to antibacterial activity against Clostridioides difficile NR-32883 P2; format: ADME
[18] = test system: Clostridioides difficile; experiment: Antimicrobial activity against Clostridioides difficile NR-32883 P2 assessed as reduction in microbial growth after 48 hrs by broth microdilution method; format: functional; method in brief: as §2
[19] = Selectivity ratio of MIC for antibacterial activity against Bacteroides dorei HM-719 to antibacterial activity against Clostridioides difficile NR-13432 isolate 6; format: ADME
[20] = test system: Clostridioides difficile; experiment: Antimicrobial activity against Clostridioides difficile ATCC 43255 assessed as drug resistance by measuring frequency of mutation at 15 times of MIC after 48 hrs; format: functional
[21] = test system: Enterococcus faecium; experiment: Antimicrobial activity against vancomycin-resistant Enterococcus faecium ATCC 700221 assessed as reduction in microbial growth after 48 hrs by CLSI based broth microdilution method; format: functional
Method in brief: (§4)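 CLSI broth microdilution: strains were grown aerobically overnight on tryptone soy agar at 37°C. A 0.5 McFarland suspension was diluted to ~5 × 10^5 CFU/mL in cation-adjusted Mueller-Hinton broth (E. coli) or tryptone soy broth (enterococci), and agents were serially diluted.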

[22] = Selectivity ratio of MIC for antibacterial activity against Bacteroides dorei HM-719 to antibacterial activity against Clostridioides difficile NR-32883 P2; format: ADME
[23] = test system: Clostridioides difficile; experiment: Antimicrobial activity against Clostridioides difficile ATCC 43255 assessed as drug resistance by measuring frequency of mutation at 20 times of MIC after 48 hrs; format: functional
[24] = Selectivity ratio of MIC for antibacterial activity against Bacteroides fragilis HM-711 to antibacterial activity against Clostridioides difficile NR-32895 P19; format: ADME
[25] = test system: Caco-2; experiment: Cytotoxicity against human Caco-2 cells assessed as reduction in cell viability at >64 ug/ml after 2 hrs by MTS assay; format: cell-based; conditions: caco-2, 2 h, dose >64 µg/ml
Method in brief: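 Caco-2 cells were exposed to compound for 2 h, then to MTS reagent for 4 h, and absorbance was read at 490 nm. Testing was in triplicate, and viability was expressed as percent of DMSO-treated cells.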

[26] = test system: Bacteroides fragilis; experiment: Antibacterial activity against Bacteroides fragilis HM-709 assessed as reduction in microbial growth after 48 hrs by broth microdilution method; format: organism-based; method in brief: as §1
[27] = Selectivity ratio of MIC for antibacterial activity against Bacteroides fragilis HM-711 to antibacterial activity against Clostridioides difficile ATCC 43255; format: ADME
[28] = Selectivity ratio of MIC for antibacterial activity against Bacteroides fragilis HM-711 to antibacterial activity against Clostridioides difficile NR-32891 P13; format: ADME
[29] = test system: Clostridioides difficile; experiment: Antimicrobial activity against Clostridioides difficile ATCC 43255 assessed as reduction in microbial growth after 48 hrs by broth microdilution method; format: functional; method in brief: as §2
[30] = test system: Clostridioides difficile; experiment: Antibacterial activity against Clostridioides difficile ATCC 43255 infected in CDI mouse model assessed as survival rate at 50 mg/kg, po for 5 days and measured on day 21 relative to control; format: functional; conditions: ATCC 43255, po, 504 h, time 21 day
[31] = test system: Clostridioides difficile; experiment: Potency index, ratio of vancomycin MIC to test compound MIC for antibacterial activity against Clostridioides difficile NR-32904 P30; format: functional
[32] = test system: Escherichia coli; experiment: Antimicrobial activity against Escherichia coli JW55031 harboring TolC mutant assessed as reduction in microbial growth after 48 hrs by CLSI based broth microdilution method; format: functional; method in brief: as §4
[33] = test system: Clostridioides difficile; experiment: Potency index, ratio of vancomycin MIC to test compound MIC for antibacterial activity against Clostridioides difficile ATCC 43255; format: functional
[34] = test system: Lactobacillus gasseri; experiment: Antibacterial activity against Lactobacillus gasseri HM-400 assessed as reduction in microbial growth after 48 hrs by broth microdilution method; method in brief: as §1
[35] = test system: Enterococcus faecalis; experiment: Antimicrobial activity against vancomycin-resistant Enterococcus […] ATCC 51299 assessed as reduction in microbial growth after 48 hrs by CLSI based broth microdilution method; format: functional; method in brief: as §4
[36] = Apparent permeability across apical to basolateral side in human Caco-2 cells; format: ADME, cell-based; method in brief: as §3

O=C(Nc1nnc(-c2cc(Cl)cc(Cl)c2)o1)c1ccc(SC(F)(F)F)cc1
Selectivity ratio [1]: 100 | MIC [2]: 4.6 µM | Selectivity ratio [3]: 100 | Selectivity ratio [4]: 100 | Selectivity ratio [5]: 100 | MIC [6]: 0.07 µM | Selectivity ratio [7]: 100 | Ratio [8]: 2.5 | MIC [9]: 7 nM | Ratio [10]: 2.5 | Selectivity ratio [11]: 100 | Ratio [12]: 2.5 | Papp [13]: 0.1 10^-6 cm/s | Selectivity ratio [14]: 100 | Selectivity ratio [15]: 100 | Selectivity ratio [16]: > 9000 | Selectivity ratio [17]: 100 | MIC [18]: 0.02 µM | Selectivity ratio [19]: 100 | Activity [20]: <1.1 10^-9No_unit | MIC [21]: 0.29 µM | Selectivity ratio [22]: 100 | Activity [23]: <1.1 10^-9No_unit | Selectivity ratio [24]: 100 | Activity [25]: Non-Toxic | MIC [26]: 2.3 µM | Selectivity ratio [27]: 100 | Selectivity ratio [28]: 100 | MIC [29]: 0.04 µM | survival at 50 mg/kg [30]: 100% | Ratio [31]: 2.5 | MIC [32]: 9.2 µM | Ratio [33]: 2.5 | MIC [34]: 36.8 µM | MIC [35]: 0.14 µM | Papp [36]: 0.2 10^-6 cm/s
